Measurements published in ChEMBL document CHEMBL3244315, “Synthesis and antitumor properties of some isoindolylalkylphosphonium salts” (J Med Chem, 1978).

Legend:
P388 [1] = test: Antitumor activity against mouse P388 cells allografted in mouse at 6.25 mg/kg, ip; assay type: functional; conditions: route intraperitoneal
Method in brief: (§1)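 P-388 lymphocytic leukemia in mice, run by NCI Division of Cancer Treatment standard protocol. Drug given intraperitoneally once daily on days 1-9, dose in mg/kg, with H2O, H2O + Tween 80 or saline as vehicle. Read-out is T/C = treated/control mean or median survival time × 100, and ≥125% counts as significant. Active results were repeated in at least one more experiment.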

P388 [2] = test: Antitumor activity against mouse P388 cells allografted in mouse at 3.13 mg/kg, ip; assay type: functional; conditions: route intraperitoneal; method in brief: as §1
P388 [3] = test: Antitumor activity against mouse P388 cells allografted in mouse at 12.5 mg/kg, ip; assay type: functional; conditions: route intraperitoneal; method in brief: as §1
P388 [4] = test: Antitumor activity against mouse P388 cells allografted in mouse at 18.8 mg/kg, ip; assay type: functional; conditions: route intraperitoneal; method in brief: as §1
P388 [5] = test: Antitumor activity against mouse P388 cells allografted in mouse at 9 mg/kg, ip; assay type: functional; conditions: route intraperitoneal; method in brief: as §1
P388 [6] = test: Antitumor activity against mouse P388 cells allografted in mouse at 100 mg/kg, ip; assay type: functional; conditions: route intraperitoneal; method in brief: as §1
P388 [7] = test: Antitumor activity against mouse P388 cells allografted in mouse at 25 mg/kg, ip; assay type: functional; conditions: route intraperitoneal; method in brief: as §1
P388 [8] = test: Antitumor activity against mouse P388 cells allografted in mouse at 6 mg/kg, ip; assay type: functional; conditions: route intraperitoneal; method in brief: as §1
P388 [9] = test: Antitumor activity against mouse P388 cells allografted in mouse at 50 mg/kg, ip; assay type: functional; conditions: route intraperitoneal; method in brief: as §1
Mus musculus = test: Toxicity in mouse P388 cells allografted mouse at 25 mg/kg, ip; assay type: organism-based; design: dose 25 mg/kg, route intraperitoneal; conditions: in vivo

Compound: [Br-].c1ccc([P+](CCN2Cc3ccccc3C2)(c2ccccc2)c2ccccc2)cc1
- T/C (P388 [1]): 114%
- T/C (P388 [2]; dose 6.25 mg/kg, in the assay text read “at 6.25 mg/kg” for “at 3.13 mg/kg”): 114%

Compound: BrCC[P+](c1ccccc1)(c1ccccc1)c1ccccc1.[Br-]
- T/C (P388 [2]; dose 3.13 mg/kg): 127%

Compound: O=C1c2ccccc2C(=O)N1CC[P+](c1ccccc1)(c1ccccc1)c1ccccc1.[Br-]
- T/C (P388 [3]): 160%

Compound: O.O=C1c2ccccc2C(=O)N1C[P+](c1ccccc1)(c1ccccc1)c1ccccc1.[Br-]
- T/C (P388 [4]): 136%

Compound: O.O=C1c2ccccc2C(=O)N1CCC[P+](c1ccccc1)(c1ccccc1)c1ccccc1.[Br-]
- T/C (P388 [3]): 151%

Compound: O=C1c2ccccc2C(=O)N1CCCC[P+](c1ccccc1)(c1ccccc1)c1ccccc1.[Br-]
- T/C (P388 [5]): 121%

Compound: CCCC[P+](CCCC)(CCCC)CCN1C(=O)c2ccccc2C1=O.O.[Br-]
- T/C (P388 [6]): 116%

Compound: N#CCC[P+](CCC#N)(CCC#N)CCN1C(=O)c2ccccc2C1=O.O.[Br-]
- T/C (P388 [7]): 117%

Compound: O=C1c2ccccc2C(=O)N1CC[P+](Cc1ccccc1)(Cc1ccccc1)Cc1ccccc1.[Br-]
- T/C (P388 [7]): 112%

Compound: O=C1c2ccccc2C(=O)N1CC[P+](C1CCCCC1)(C1CCCCC1)C1CCCCC1.[Br-]
- T/C (P388 [7]): 118%

Compound: COc1ccc([P+](CCN2C(=O)c3ccccc3C2=O)(c2ccc(OC)cc2)c2ccc(OC)cc2)cc1.O.[Br-]
- T/C (P388 [8]): 134%

Compound: Cc1ccc([P+](CCN2C(=O)c3ccccc3C2=O)(c2ccc(C)cc2)c2ccc(C)cc2)cc1.O.[Br-]
- T/C (P388 [1]): 134%

Compound: O.O=C1c2ccccc2C(=O)N1CC[P+](c1ccc(Cl)cc1)(c1ccc(Cl)cc1)c1ccc(Cl)cc1.[Br-]
- T/C (P388 [1]): 110%

Compound: O.O=C1c2cccc([N+](=O)[O-])c2C(=O)N1CC[P+](c1ccccc1)(c1ccccc1)c1ccccc1.[Br-]
- T/C (P388 [9]): 109%

Compound: Cc1cccc2c1C(=O)N(CC[P+](c1ccccc1)(c1ccccc1)c1ccccc1)C2=O.[Br-]
- T/C (P388 [2]; dose 3.13 mg/kg): 140%

Compound: Cc1ccc2c(c1)C(=O)N(CC[P+](c1ccccc1)(c1ccccc1)c1ccccc1)C2=O.[Br-]
- T/C (P388 [1]): 139%

Compound: O.O=C1c2ccc([N+](=O)[O-])cc2C(=O)N1CC[P+](c1ccccc1)(c1ccccc1)c1ccccc1.[Br-]
- T/C (P388 [7]): 107%

Compound: O=C1C=CC(=O)N1CC[P+](c1ccccc1)(c1ccccc1)c1ccccc1.[Br-]
- T/C (P388 [7]): 120%

Compound: O.O=C1C2CC=CCC2C(=O)N1CC[P+](c1ccccc1)(c1ccccc1)c1ccccc1.[Br-] (stereo unspecified)
- T/C (P388 [7]): 115%

Compound: O.O=C1c2ccccc2C(=O)N1CC[P+](c1ccccc1)(c1ccccc1)c1ccccc1.[Cl-]
- T/C (P388 [1]): 133%

Compound: Br.O.[Br-].c1ccc([P+](CCN2Cc3ccccc3C2)(c2ccccc2)c2ccccc2)cc1
- T/C (P388 [1]): 118%

Compound: COCC[P+](c1ccccc1)(c1ccccc1)c1ccccc1.[Br-]
- T/C (P388 [3]): 123%

Compound: O.O=c1c2cc3c(=O)n(CC[P+](c4ccccc4)(c4ccccc4)c4ccccc4)c(=O)c3cc2c(=O)n1CC[P+](c1ccccc1)(c1ccccc1)c1ccccc1.[Br-].[Br-]
- T/C (P388 [7]): 18%
- Activity (Mus musculus): Toxic

Compound: O=C1c2ccccc2C(=O)N1CCP(=O)(c1ccccc1)c1ccccc1
- T/C (P388 [7]): 106%
